The target in series [1] is T1, Toll-like receptor 8 (Homo sapiens) (UniProt Q9NR97).
T1 sequence (whole entry): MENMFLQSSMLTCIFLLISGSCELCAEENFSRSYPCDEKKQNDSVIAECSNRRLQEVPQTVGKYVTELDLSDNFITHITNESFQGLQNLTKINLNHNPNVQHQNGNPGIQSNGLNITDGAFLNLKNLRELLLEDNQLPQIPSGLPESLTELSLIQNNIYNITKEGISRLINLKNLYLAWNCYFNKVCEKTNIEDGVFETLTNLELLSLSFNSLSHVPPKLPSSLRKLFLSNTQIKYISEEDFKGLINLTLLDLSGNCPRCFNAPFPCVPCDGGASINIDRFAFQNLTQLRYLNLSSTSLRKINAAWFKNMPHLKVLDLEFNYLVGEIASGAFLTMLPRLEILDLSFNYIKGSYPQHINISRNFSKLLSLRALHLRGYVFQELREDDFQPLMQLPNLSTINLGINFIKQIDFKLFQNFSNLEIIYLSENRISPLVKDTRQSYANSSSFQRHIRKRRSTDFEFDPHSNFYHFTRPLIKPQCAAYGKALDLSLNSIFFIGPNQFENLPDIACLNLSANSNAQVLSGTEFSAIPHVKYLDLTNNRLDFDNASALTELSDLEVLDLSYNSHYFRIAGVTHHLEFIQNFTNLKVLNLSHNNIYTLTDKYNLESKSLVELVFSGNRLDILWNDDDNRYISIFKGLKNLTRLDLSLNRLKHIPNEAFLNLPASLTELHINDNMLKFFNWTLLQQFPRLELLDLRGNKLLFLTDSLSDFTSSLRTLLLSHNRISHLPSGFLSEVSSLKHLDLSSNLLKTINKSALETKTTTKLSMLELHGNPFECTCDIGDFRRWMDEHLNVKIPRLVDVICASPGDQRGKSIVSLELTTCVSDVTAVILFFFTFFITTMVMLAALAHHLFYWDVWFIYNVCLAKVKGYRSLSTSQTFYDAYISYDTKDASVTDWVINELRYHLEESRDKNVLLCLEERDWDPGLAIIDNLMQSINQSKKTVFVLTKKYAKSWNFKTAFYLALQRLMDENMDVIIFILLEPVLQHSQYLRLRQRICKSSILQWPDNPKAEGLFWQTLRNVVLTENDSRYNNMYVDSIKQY
Description: Inhibition of TLR8 in human monocytes assessed as reduction in R848-induced IL6 production measured after 24 hrs by ELISA. The class given is cell-based. Put shortly:
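Human monocyte cell lines in RPMI 1640 with 10% FBS and 0.05 mM 2-mercaptoethanol, 1 × 10⁶/well, 24 h. After PBS washes, fresh RPMI added with R848 1 µg/mL and varying compound concentrations for 24 h. Supernatant TNF-α, IL-6 and IL-1β measured by ELISA.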
(In an ELISA, binding on a coated surface is turned into a signal by an enzyme label.)

The target in series [2] is T1, Toll-like receptor 8 (Homo sapiens). Description: Inhibition of TLR8 in human monocytes assessed as reduction in R848-induced TRAF3 expression measured after 2 hrs by Western blot analysis. The class given is cell-based. Put shortly:
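Monocyte cell lines, 2 × 10⁶/well, differentiated with PMA 100 ng/mL for 24 h. After washes, cells in unsupplemented RPMI received R848 1 µg/mL with varying compound concentrations for 2 h. Nuclear/cytoplasmic fractions extracted and resolved on 10% SDS-PAGE. Blots probed for p65, TRAF3 and p-IRAK4 (1:1000); lamin A/C (nuclear) and β-actin (cytoplasmic) as loading controls.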
On the technique in general: Immunoblotting shows a protein as a band on a membrane.

Series [3] concerns the target Toll-like receptor 3 (Homo sapiens) (UniProt O15455). Description: Inhibition of human TLR3 expressed in HEK-Blue cells assessed as inhibition of poly(I/C)-induced NF-kappaB activation at 20 uM measured after 24 hrs by quanti-blue based SEAP reporter gene assay. The class given is cell-based. The essentials: (§1)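 HEK-Blue SEAP format: 4 × 10⁴ cells/well in DMEM with ligand plus compound, 24 h at 37 °C. Supernatant mixed with QUANTI-Blue up to 1 h, then A620 read. Ligands: Pam3CSK4 100 ng/mL (TLR1/2), Pam2CSK4 100 ng/mL (TLR2/6), poly(I:C) 5 µg/mL (TLR3), LPS 20 ng/mL (TLR4), flagellin 50 ng/mL (TLR5), R848 1 µg/mL (TLR7), R848 2 µg/mL (TLR8), ODN2006 0.5 µM (TLR9). Mean ± s.d.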

Series [4] has as its target T1, Toll-like receptor 8 (Homo sapiens). Description: Inhibition of TLR8 in rheumatoid arthritis patient-derived PBMC assessed as reduction in spontaneous TNFalpha production measured after 24 hrs by ELISA.
The next series has as its target T2, Toll-like receptor 8 (Homo sapiens, UniProt Q9NR97).
T2 sequence (Q9NR97 whole entry): T1 sequence (whole entry)
Description: Binding affinity to human TLR8 ectodomain by isothermal titration calorimetry. The essentials:
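ITC at 298 K in 25 mM MES pH 5.5, 0.20 M NaCl, 5% DMSO. The protein was the human TLR8 ectodomain (residues 27–827). 100 µM compound was titrated into 10 µM hTLR8 as one 0.4 µL injection followed by 18 × 2 µL injections, 120 s apart. Integrated peaks were fitted for Kd.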
For orientation: In ITC the heat of successive injections is recorded.

Series [5] has as its target Toll-like receptor 1/2 (Homo sapiens) (UniProt O60603+Q15399). Description: Inhibition of human TLR1/2 expressed in HEK-Blue cells assessed as inhibition of Pam3CSK4-induced NF-kappaB activation at 20 uM measured after 24 hrs by quanti-blue based SEAP reporter gene assay. The class given is cell-based. The essentials:
as §1

Series [6] addresses T1, Toll-like receptor 8 (Homo sapiens). Description: Inhibition of human TLR8 expressed in HEK-Blue cells assessed as inhibition of R848-induced NF-kappaB activation at 20 uM measured after 24 hrs by quanti-blue based SEAP reporter gene assay. The class given is cell-based. The essentials:
as §1

Series [7] has the same target. Description: Inhibition of TLR8 in human PBMC assessed as reduction in R848-induced TNFalpha production measured after 24 hrs by ELISA. Put shortly: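 PBMCs from healthy donors isolated by density gradient centrifugation and cultured at once at 3 × 10⁶ cells/mL in RPMI 1640. Cells received R848 and varying compound concentrations for 24 h. Supernatants spun 10 min at 4 °C, frozen at −80 °C, and TNF-α measured by ELISA.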

For the next series, the system named is PBMC. Description: Cytotoxicity against rheumatoid arthritis patient-derived PBMC assessed as reduction in cell viability up to 80 uM measured after 24 hrs by CCK8 assay. The class given is cell-based. To be noted: human. Put shortly:
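CCK-8 viability: compounds incubated 24 h at 37 °C with HEK-Blue TLR8 cells (4 × 10⁴ cells/well) or PBMCs (3 × 10⁶ cells/mL). CCK-8 was added at 1:10 for up to 2 h, then absorbance read at 450 nm. Values normalized to untreated cells as 100% survival.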

Series [8] concerns the target T1, Toll-like receptor 8 (Homo sapiens). Description: Inhibition of human TLR8 expressed in HEK-Blue cells assessed as inhibition of R848-induced IL-8 mRNA level at 1 uM measured after 8 hrs by Trizol reagent based qRT-PCR analysis. The class given is cell-based. Put shortly:
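RT-qPCR: HEK-Blue TLR8 cells seeded at 1 × 10⁶/well and grown 24 h, then switched to serum-free medium. Treated with R848 4 µg/mL ± compound 1 µM for 8 h. Total RNA extracted with TRIzol, reverse transcribed, TNF-α and IL-8 mRNA quantified. Three independent biological replicates, mean ± s.d.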

Each structure is given as a SMILES string. Active and inactive are the calls of the source. No cut-off for these calls is given here.

These results are taken from ChEMBL document CHEMBL4354873, “Rationally Designed Small-Molecule Inhibitors Targeting an Unconventional Pocket on the TLR8 Protein-Protein Interface” (J Med Chem, 2020).

Toll-like receptor 3 (Homo sapiens), sequence (O15455 whole entry): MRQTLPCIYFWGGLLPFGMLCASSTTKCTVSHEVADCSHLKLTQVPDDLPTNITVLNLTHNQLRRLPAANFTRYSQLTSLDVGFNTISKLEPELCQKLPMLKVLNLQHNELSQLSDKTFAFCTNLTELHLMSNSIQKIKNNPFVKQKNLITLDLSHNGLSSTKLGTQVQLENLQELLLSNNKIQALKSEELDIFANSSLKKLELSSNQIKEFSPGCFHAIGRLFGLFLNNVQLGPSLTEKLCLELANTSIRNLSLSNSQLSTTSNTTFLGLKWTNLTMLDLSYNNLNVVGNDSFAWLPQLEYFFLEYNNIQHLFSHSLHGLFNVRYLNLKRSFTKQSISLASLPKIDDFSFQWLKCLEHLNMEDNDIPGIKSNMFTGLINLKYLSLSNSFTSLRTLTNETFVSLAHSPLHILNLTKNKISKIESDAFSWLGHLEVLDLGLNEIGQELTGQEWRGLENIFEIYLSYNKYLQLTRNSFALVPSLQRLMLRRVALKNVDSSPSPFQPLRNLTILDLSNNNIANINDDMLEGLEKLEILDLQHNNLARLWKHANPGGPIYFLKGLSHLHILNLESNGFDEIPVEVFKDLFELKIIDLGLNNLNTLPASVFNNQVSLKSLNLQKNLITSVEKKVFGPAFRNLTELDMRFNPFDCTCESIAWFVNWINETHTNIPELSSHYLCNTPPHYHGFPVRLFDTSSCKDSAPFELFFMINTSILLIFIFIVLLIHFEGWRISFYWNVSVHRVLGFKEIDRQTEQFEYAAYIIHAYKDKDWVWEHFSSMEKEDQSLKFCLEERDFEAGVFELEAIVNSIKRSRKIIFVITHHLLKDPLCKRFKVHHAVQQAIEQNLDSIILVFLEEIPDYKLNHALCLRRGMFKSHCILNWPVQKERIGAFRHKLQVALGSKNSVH

What is called Kd is the concentration at which binding is half-saturated. Lower therefore signals higher affinity. In the case of `CSc1nnc(CCCO)n1-c1cc(C)c(C)c(C)c1`, the inhibition result in [1], in [2], in series [4] and in series [7] was “Dose-dependent effect” each time. In addition, the inhibition entry in [3] and in series [5] was “inactive” each time. This compound gave a Kd at Toll-like receptor 8 of 225 nM. The inhibition entry in [6] and in series [8] was “Active” in each case. For the same compound, the Activity result in the series on PBMC is on record as “Non-Toxic”.
